Active and inactive are the calls of the source. The calls are words filed in the database; no cut-off is given here.
Key:
[1] = molecular target: T1, Neutral cholesterol ester hydrolase 1 (Mus musculus) (UniProt Q8BLF1); test: Inhibition of KIAA1363 in mouse brain assessed as reduction in spectral count at 50 uM treated for 30 mins by ABPP-MudPIT assay relative to control; type: tissue-based
T1 sequence (whole entry): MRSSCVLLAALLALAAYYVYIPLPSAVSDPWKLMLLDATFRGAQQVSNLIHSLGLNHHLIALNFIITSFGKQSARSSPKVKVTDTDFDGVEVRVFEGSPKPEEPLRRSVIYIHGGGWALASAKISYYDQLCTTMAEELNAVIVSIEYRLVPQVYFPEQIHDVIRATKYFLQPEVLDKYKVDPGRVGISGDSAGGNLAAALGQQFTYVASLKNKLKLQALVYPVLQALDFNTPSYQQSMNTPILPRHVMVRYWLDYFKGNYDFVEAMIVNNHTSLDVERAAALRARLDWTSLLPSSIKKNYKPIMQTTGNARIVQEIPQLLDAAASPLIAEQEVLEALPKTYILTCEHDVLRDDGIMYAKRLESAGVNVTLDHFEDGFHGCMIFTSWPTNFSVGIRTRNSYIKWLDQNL
How it was run: (§1)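 Mouse brain proteome was treated with inhibitor at the stated single concentration, or DMSO as control, for 30 min. FP-biotin (5 μM) was then added for 120 min, followed by avidin enrichment and LC-MS (ABPP-MudPIT). Runs were in triplicate. Only hydrolases with >15 average spectral counts in control were quantified. Blockade is the percent reduction in average spectral counts versus DMSO; >60% defined a target.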

[2] = molecular target: T2, Fatty-acid amide hydrolase 1 (Mus musculus) (UniProt O08914); test: Inhibition of FAAH in mouse brain assessed as reduction in spectral count at 50 uM treated for 30 mins by ABPP-MudPIT assay relative to control; type: tissue-based; how it was run: as §1
T2 sequence (whole entry): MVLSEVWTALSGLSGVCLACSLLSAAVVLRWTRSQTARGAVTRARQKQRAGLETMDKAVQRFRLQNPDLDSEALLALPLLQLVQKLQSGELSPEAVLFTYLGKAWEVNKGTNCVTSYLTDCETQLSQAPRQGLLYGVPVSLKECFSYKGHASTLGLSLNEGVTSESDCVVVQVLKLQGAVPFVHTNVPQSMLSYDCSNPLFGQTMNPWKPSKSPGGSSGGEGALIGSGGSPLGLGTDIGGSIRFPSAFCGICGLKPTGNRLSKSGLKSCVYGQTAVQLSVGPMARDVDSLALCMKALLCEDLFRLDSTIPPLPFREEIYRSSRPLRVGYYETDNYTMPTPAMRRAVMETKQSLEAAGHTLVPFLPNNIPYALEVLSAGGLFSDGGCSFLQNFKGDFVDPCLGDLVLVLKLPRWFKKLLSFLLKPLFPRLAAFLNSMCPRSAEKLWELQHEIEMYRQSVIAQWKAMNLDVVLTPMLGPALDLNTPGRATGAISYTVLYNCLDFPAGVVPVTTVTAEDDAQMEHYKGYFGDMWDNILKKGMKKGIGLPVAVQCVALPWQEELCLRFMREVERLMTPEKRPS

[3] = molecular target: T3, Phosphatidylserine lipase ABHD16A (Mus musculus) (UniProt Q9Z1Q2); test: Inhibition of BAT5 in mouse brain assessed as reduction in spectral count at 50 uM treated for 30 mins by ABPP-MudPIT assay relative to control; type: tissue-based; how it was run: as §1
T3 sequence (whole entry): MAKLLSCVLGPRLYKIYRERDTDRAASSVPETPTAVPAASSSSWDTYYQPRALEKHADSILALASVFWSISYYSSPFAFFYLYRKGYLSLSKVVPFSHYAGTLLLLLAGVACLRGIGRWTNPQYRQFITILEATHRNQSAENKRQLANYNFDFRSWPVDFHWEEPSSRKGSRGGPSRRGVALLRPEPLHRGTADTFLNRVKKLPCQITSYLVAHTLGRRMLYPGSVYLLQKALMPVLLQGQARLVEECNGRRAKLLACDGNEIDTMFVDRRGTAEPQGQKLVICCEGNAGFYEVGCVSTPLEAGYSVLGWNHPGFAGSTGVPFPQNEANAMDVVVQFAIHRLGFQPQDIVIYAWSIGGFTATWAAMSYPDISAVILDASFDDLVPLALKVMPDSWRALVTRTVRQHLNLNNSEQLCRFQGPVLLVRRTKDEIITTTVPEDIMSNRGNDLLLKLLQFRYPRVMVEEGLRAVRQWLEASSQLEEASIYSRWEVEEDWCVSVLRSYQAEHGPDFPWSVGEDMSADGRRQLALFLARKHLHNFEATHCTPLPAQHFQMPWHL

[4] = molecular target: T4, Platelet-activating factor acetylhydrolase (Mus musculus) (UniProt Q60963); test: Inhibition of PLA2g7 in mouse brain assessed as reduction in spectral count at 5 uM treated for 30 mins by ABPP-MudPIT assay relative to control; type: tissue-based; how it was run: as §1
T4 sequence (whole entry): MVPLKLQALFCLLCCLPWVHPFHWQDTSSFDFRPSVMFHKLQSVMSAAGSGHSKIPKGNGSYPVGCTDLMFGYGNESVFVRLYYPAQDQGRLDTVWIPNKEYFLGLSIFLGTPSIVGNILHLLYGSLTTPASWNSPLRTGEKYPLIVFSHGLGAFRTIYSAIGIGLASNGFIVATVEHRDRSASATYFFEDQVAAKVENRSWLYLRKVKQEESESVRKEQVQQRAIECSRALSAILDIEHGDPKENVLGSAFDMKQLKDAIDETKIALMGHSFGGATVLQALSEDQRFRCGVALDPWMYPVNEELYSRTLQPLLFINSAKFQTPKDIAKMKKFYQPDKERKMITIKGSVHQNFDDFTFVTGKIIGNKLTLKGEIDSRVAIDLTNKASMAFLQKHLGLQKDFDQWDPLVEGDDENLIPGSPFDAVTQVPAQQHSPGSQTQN

[5] = molecular target: Hormone-sensitive lipase (Mus musculus) (UniProt P54310); test: Inhibition of HSL in mouse brain assessed as reduction in spectral count at 50 uM treated for 30 mins by ABPP-MudPIT assay relative to control; type: tissue-based; how it was run: as §1
[6] = molecular target: Acetylcholinesterase (Mus musculus) (UniProt P21836); test: Inhibition of AChE in mouse brain assessed as reduction in spectral count at 5 uM treated for 30 mins by ABPP-MudPIT assay relative to control; type: tissue-based; how it was run: as §1
[7] = molecular target: T4, Platelet-activating factor acetylhydrolase (Mus musculus); test: Inhibition of PLA2g7 in mouse brain by LC-MS analysis; type: tissue-based
[8] = molecular target: Diacylglycerol lipase-alpha (Homo sapiens, UniProt Q9Y4D2); test: Inhibition of human recombinant DAGLalpha overexpressed in african green monkey COS7 cells; type: cell-based, COS-7
[9] = molecular target: Diacylglycerol lipase-beta (Homo sapiens, UniProt Q8NCG7); test: Inhibition of human recombinant DAGLbeta overexpressed in african green monkey COS7 cells; type: cell-based, COS-7
[10] = molecular target: T4, Platelet-activating factor acetylhydrolase (Mus musculus); details: Brain, 50 uM
[11] = molecular target: Tripeptidyl-peptidase 2 (Mus musculus) (UniProt Q64514); details: Brain, 5 uM
Chain of Tripeptidyl-peptidase 2 (Mus musculus) (Q64514 whole entry): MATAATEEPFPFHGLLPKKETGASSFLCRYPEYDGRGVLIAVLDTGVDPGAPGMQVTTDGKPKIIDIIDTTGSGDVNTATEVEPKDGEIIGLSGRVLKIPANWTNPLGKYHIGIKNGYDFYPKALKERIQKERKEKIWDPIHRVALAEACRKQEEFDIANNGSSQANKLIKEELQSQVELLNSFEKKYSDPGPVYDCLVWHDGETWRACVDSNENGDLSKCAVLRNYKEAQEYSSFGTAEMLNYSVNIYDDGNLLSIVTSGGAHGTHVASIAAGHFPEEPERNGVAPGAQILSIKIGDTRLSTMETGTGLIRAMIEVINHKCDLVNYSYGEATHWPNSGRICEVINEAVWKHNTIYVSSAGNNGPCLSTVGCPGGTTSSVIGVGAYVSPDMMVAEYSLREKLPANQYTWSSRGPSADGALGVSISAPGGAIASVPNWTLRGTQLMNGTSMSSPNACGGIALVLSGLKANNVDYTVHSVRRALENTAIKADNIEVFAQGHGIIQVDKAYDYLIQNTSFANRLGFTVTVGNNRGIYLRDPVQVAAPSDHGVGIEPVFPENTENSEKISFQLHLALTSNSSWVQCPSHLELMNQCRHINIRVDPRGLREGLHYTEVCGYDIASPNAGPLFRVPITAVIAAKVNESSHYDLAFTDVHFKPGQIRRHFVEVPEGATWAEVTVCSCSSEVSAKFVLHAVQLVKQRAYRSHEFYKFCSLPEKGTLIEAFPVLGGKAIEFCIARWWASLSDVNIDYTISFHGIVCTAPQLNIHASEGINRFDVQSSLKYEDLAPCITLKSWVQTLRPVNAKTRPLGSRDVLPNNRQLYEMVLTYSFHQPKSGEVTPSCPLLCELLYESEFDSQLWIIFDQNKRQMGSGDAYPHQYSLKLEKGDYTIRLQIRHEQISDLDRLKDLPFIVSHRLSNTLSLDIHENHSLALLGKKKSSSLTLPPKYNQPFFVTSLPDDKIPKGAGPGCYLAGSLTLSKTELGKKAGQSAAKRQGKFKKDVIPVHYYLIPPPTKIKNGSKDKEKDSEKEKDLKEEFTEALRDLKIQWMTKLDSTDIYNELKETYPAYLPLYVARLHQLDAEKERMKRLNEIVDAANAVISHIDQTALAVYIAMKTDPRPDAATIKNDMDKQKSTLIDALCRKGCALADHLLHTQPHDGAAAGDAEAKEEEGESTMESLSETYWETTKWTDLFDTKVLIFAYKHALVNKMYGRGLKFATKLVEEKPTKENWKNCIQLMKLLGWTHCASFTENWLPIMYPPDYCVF

Chain of Hormone-sensitive lipase (Mus musculus) (P54310 whole entry): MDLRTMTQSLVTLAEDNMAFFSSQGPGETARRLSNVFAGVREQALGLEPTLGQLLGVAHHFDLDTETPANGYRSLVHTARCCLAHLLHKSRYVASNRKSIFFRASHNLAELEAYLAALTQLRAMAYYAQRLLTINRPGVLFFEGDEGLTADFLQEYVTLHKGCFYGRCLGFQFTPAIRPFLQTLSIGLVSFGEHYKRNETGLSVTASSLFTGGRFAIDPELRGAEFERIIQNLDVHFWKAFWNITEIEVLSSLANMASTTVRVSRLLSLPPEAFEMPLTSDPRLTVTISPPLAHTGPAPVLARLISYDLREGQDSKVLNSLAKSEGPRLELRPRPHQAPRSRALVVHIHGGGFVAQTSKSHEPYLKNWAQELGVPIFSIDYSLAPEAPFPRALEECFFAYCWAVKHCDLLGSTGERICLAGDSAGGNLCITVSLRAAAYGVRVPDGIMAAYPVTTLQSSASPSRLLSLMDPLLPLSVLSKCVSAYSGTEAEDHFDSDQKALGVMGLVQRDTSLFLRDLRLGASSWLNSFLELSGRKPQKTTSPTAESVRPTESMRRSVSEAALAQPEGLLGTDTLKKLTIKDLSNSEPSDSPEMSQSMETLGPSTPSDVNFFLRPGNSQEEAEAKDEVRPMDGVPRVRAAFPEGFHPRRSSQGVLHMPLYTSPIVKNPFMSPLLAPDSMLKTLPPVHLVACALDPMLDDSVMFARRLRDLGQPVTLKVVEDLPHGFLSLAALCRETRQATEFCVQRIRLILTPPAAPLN
Chain of Acetylcholinesterase (Mus musculus) (P21836 whole entry): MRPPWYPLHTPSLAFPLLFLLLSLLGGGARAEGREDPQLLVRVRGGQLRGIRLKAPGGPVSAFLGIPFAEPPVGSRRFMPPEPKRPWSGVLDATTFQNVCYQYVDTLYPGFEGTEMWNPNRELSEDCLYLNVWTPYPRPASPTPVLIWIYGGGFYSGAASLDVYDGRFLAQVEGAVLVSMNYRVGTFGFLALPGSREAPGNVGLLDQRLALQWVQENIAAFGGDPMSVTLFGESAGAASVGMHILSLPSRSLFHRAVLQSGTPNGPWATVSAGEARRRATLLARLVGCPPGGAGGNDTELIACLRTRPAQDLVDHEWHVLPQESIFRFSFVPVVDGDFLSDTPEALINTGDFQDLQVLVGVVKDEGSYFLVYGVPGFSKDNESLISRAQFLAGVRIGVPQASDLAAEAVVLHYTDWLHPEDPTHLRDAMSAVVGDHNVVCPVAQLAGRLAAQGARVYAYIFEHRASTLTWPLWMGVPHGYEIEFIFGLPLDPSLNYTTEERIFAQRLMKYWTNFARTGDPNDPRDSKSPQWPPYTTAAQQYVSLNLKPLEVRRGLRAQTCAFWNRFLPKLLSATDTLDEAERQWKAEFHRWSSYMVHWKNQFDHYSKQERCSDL
Chain of Diacylglycerol lipase-beta (Q8NCG7 whole entry): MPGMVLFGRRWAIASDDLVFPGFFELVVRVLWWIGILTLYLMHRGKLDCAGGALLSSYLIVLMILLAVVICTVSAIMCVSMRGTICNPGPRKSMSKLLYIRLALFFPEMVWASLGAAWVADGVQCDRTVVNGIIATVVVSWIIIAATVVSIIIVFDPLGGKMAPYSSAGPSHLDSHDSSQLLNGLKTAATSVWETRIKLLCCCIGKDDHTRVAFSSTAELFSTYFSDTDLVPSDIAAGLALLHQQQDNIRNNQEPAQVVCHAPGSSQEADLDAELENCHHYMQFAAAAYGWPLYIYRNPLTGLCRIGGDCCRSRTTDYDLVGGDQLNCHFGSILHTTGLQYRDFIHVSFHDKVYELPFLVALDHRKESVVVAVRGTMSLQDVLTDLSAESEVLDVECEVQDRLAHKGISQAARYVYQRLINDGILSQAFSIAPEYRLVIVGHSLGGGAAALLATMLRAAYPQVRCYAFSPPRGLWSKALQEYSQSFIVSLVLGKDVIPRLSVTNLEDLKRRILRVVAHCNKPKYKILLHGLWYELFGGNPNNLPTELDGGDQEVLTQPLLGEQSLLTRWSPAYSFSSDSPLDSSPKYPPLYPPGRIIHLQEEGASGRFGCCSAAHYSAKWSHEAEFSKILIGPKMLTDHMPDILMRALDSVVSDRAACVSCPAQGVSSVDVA
Chain of Diacylglycerol lipase-alpha (Q9Y4D2 whole entry): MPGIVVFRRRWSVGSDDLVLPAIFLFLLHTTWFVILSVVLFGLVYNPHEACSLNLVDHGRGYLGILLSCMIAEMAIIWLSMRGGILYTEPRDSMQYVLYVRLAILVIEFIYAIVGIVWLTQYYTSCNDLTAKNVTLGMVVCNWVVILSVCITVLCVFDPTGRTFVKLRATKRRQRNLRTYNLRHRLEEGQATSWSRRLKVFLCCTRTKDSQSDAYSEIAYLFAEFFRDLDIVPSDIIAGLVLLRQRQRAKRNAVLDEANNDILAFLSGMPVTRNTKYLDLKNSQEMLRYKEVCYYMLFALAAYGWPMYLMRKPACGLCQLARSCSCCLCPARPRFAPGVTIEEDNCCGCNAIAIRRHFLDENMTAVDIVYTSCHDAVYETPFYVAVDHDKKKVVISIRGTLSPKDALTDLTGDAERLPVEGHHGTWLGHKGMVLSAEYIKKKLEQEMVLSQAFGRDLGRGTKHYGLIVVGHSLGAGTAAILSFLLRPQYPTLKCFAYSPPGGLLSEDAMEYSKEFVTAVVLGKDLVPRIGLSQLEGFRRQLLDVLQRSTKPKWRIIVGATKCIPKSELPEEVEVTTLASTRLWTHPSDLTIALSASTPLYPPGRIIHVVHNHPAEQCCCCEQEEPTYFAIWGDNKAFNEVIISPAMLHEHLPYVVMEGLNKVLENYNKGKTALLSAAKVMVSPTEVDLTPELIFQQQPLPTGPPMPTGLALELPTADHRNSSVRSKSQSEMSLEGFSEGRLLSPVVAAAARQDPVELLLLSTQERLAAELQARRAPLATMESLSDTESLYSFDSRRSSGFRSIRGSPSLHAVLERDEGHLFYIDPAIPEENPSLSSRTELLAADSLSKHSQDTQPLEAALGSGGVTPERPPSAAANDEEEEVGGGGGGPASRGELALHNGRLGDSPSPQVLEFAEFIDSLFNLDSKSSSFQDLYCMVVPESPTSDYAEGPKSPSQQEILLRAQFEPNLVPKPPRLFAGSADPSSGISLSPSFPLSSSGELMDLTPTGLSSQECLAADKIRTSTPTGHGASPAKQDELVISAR

SMILES | inhibition [1] [%] | inhibition [2] [%] | inhibition [3] [%] | inhibition [4] [%] | inhibition [5] [%] | inhibition [6] [%] | Activity [7] | IC50 [8] [nM] | IC50 [9] [nM] | inhibition [10] [%] | inhibition [11] [%]
O=C(NCCCCCCNC(=O)ON=C1CCCCC1)ON=C1CCCCC1 | > 60 | > 60 | > 60 | > 60 | < 60 | > 60 | Active | 60 | 60 | – | –
CCCCCCCCCCC[C@@H](C[C@@H]1OC(=O)[C@H]1CCCCCC)OC(=O)[C@H](CC(C)C)NC=O [ORLISTAT] | – | – | – | – | – | – | – | – | – | > 60 | > 60

Reference: ChEMBL document CHEMBL1151781, “Selectivity of inhibitors of endocannabinoid biosynthesis evaluated by activity-based protein profiling” (Bioorg Med Chem Lett, 2008)
